Sampled rows, rich in hits. Any-hit rate of the full collection: about 2.2%.
DENV2 CPE rescue = inhibitors of DENV2 cytopathic effect; DENV2-infected cells, cytopathic effect rescue, plate reader; CPE inhibition, % at 9.99 µM; 350,000 tested, 1.7% active; in the data active = CPE inhibition above about 20%, passing the limit was not always enough; inconclusive = no clear call, values can overlap the other calls; tested in BHK-21 cells
C2C12 statin = suppressors of simvastatin-induced myotoxicity in C2C12 myotubes; rescue of ATP level, % at 7.49 µM; 330,000 tested, 0.78% active; ATP luminescence, 48 h; scaled: DMSO 0, geranylgeraniol control 100;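 active = mean ATP rescue above about 67%, or every replicate alone reaching that limit, limit read from the data, passing the limit was not always enough; inconclusive = no clear call, values can overlap the other calls; inactive = mean under the limit and some replicate under it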;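 also: myotubes were challenged with 10 µM simvastatin during compound exposure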
E-sel inducer = E-selectin induction on HUVECs | P16581 | HUVEC E-selectin immunofluorescence imaging; normalized: neutral wells 0, TNF-alpha wells 100 | activation, % at 7.58 µM | 260,000 tested, 0.37% active | AID 686992;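 active = mean E-selectin-positive cell signal at least 10% of the positive control, reached in at least 60% of replicates, without over 20% cell loss; inconclusive = no rule given, readout overlaps actives, possibly toxicity-flagged; inactive = the rest, including those meeting only one limit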
Target sequence (P16581 whole entry, looked up): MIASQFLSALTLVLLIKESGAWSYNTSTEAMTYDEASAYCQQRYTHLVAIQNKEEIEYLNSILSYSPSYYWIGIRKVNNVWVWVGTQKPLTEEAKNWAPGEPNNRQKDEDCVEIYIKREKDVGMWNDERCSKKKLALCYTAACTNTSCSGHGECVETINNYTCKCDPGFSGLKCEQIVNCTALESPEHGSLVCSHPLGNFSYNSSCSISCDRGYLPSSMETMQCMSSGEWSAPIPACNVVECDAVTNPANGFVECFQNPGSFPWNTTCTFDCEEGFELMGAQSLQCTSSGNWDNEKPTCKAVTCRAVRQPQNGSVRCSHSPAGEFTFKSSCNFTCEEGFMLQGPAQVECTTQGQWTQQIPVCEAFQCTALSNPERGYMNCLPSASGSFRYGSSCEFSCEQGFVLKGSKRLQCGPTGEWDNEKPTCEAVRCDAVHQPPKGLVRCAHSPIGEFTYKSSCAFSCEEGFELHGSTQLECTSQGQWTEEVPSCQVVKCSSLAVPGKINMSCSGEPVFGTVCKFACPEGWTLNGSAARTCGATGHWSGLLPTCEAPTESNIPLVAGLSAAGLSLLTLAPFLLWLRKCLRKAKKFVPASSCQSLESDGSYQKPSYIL
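Test system: HUVEC | Signal: Immunofluorescence imaging | Read-out: Percent E-selectin-positive cells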
Large screens that a line does not name were inactive; ! = repeats disagree.

CSc1ccc(CN(C)CC(=O)Nc2ccccc2C(=O)NC2CC2)cc1	DENV2 CPE rescue inconclusive
C[C@@H]1CN([C@@H](C)CO)C(=O)c2cc(C3=CCCC3)cnc2O[C@H]1CN(C)Cc1cccnc1	none
CC(=O)N(C)C[C@H]1Oc2cc(-c3cccc(F)c3)ccc2S(=O)(=O)N([C@H](C)CO)C[C@H]1C	none
COc1ccccc1NC(=O)N1CC(=O)N2[C@H](CO)[C@H](c3ccc(-c4ccccc4)cc3)[C@@H]2C1	none (no result: C2C12 statin)
CCOC(=O)C1CCN(C=Nc2cc(C)on2)CC1	C2C12 statin 147.2 (no result: DENV2 CPE rescue, E-sel inducer)
O=C(COC(=O)c1ccc(-c2ccc([N+](=O)[O-])cc2)o1)NC(=O)NC1CCCCC1	none
COc1ccc(S(=O)(=O)N(C)C[C@@H]2Oc3ccc(NC(=O)CCN4CCOCC4)cc3CC(=O)N([C@@H](C)CO)C[C@H]2C)cc1	none
COc1ccc(C)cc1N(CC(=O)Nc1ccc(S(=O)(=O)N2CCOCC2)cc1)S(C)(=O)=O	DENV2 CPE rescue 24.4
O=C(O)Cn1cc(C(=O)C(F)(F)F)c2ccccc21	E-sel inducer 49
COc1ccc(CN(C)C[C@@H]2Oc3ccc(NC(=O)c4ccncc4)cc3C(=O)N([C@@H](C)CO)C[C@H]2C)cc1	E-sel inducer 55.8
COc1ccccc1OCC(=O)Nc1ccc(S(=O)(=O)N2CCN(C)CC2)cc1	E-sel inducer 333.2
COc1ccccc1CNC(=O)C[C@H]1C=C[C@H](NC(=O)CN(C)C)[C@@H](CO)O1	none
COc1ccc(NC(=O)Nc2ccc3c(c2)C(=O)N([C@H](C)CO)C[C@H](C)[C@@H](CN(C)Cc2ccncc2)O3)cc1	E-sel inducer 169.5
C[C@@H]1CN([C@H](C)CO)C(=O)c2cc(NS(=O)(=O)c3ccccc3)ccc2O[C@@H]1CN(C)S(=O)(=O)c1cn(C)cn1	none
C[C@H]1CN([C@@H](C)CO)C(=O)Cc2cc(NC(=O)Nc3ccccc3)ccc2O[C@H]1CN(C)C	E-sel inducer 42.4
COc1ccccc1CNC(=O)C[C@H]1C[C@@H]2c3cc(NS(=O)(=O)c4ccc(F)cc4)ccc3O[C@@H]2[C@@H](CO)O1	none
C[C@H]1CN([C@@H](C)CO)C(=O)c2cc(NC(=O)Nc3ccc(F)cc3)ccc2O[C@H]1CN(C)S(=O)(=O)c1ccc(Cl)cc1	none
Cc1nn2c3ccccc3n(Cc3ccccc3)c2nc1=O	C2C12 statin 118.2 (no result: DENV2 CPE rescue, E-sel inducer)
C[C@H]1CN([C@@H](C)CO)C(=O)c2cc(NC(=O)c3ccncc3)ccc2O[C@H]1CN(C)Cc1ccc(C(=O)O)cc1	DENV2 CPE rescue 42.3!
COc1cc(-c2nc3ccc4ccccc4c3c3c2CCC3)cc(OC)c1OC	C2C12 statin 93.6 (no result: DENV2 CPE rescue, E-sel inducer)
COc1ccc2c3c([nH]c2c1)[C@@H](CO)N(C(=O)Nc1ccc(F)cc1)CC31CN(Cc2nccs2)C1	none (no result: C2C12 statin)
Cc1occc1C(=O)Nc1cc(S(=O)(=O)N2CCOCC2)ccc1OC(C)C	none (no result: E-sel inducer)
C[C@@H]1CN([C@@H](C)CO)C(=O)c2cccc(NC(=O)c3ccncc3)c2O[C@H]1CN(C)S(=O)(=O)c1cccs1	none
CCCNC(=O)N1[C@H](CNC(C)=O)[C@@H](c2ccccc2)[C@@H]1CO	DENV2 CPE rescue 30
C[C@@H]1CCCCO[C@H](CN(C)CC2CCCCC2)[C@H](C)CN([C@@H](C)CO)C(=O)c2cc(NC(=O)CCC(F)(F)F)ccc2O1	none (no result: C2C12 statin)
C[C@H]1CN([C@@H](C)CO)C(=O)Cc2cc(NC(=O)Nc3ccccc3)ccc2O[C@H]1CN(C)C(=O)NC1CCCCC1	none
Cn1c(=N)n(CC(=O)c2ccc(Br)cc2)c2ccccc21	DENV2 CPE rescue 65.7 (no result: C2C12 statin, E-sel inducer)
O=C(NCC[C@H]1CC[C@H](NC(=O)C2CCCC2)[C@H](CO)O1)c1cc(Cl)cc(Cl)c1	none
C[C@H](CO)N1C[C@H](C)[C@H](CN(C)CC2CC2)Oc2ccc(NS(=O)(=O)c3cccs3)cc2CC1=O	none
COc1ccc(CN(C)C[C@@H]2Oc3c(NC(=O)Nc4ccccc4)cccc3C(=O)N([C@H](C)CO)C[C@H]2C)cc1	DENV2 CPE rescue 29.5
Nc1nc2n[nH]nc2c(=O)[nH]1	C2C12 statin 90.1 (no result: E-sel inducer)
O=C(Nc1cccc(C(F)(F)F)c1)c1cc[n+]([O-])cc1	E-sel inducer 27
COc1ccc(NC(=O)N(C)C[C@@H]2OCCCC[C@H](C)Oc3ccc(NS(=O)(=O)c4ccc(F)cc4)cc3C(=O)N([C@H](C)CO)C[C@H]2C)cc1	none (no result: C2C12 statin)
C[C@H]1CCCCO[C@@H](CN(C)C(=O)Cc2ccccc2)[C@@H](C)CN([C@@H](C)CO)C(=O)c2cc(NC(=O)Cc3ccccc3)ccc2O1	none
COc1ccc(NC(=O)N(C)C[C@H]2OCCCC[C@@H](C)Oc3ccc(NC(=O)Nc4ccc(F)cc4)cc3C(=O)N([C@@H](C)CO)C[C@H]2C)cc1	none (no result: C2C12 statin)
O=C(c1ccncc1)N1C[C@@H]2[C@H](c3ccccc31)[C@H](CO)N2C(=O)CN1CCOCC1	none
COc1ccc(S(=O)(=O)Nc2ccc3c(c2)C(=O)N([C@H](C)CO)C[C@@H](C)[C@@H](CN(C)C(=O)Nc2cccc4ccccc24)OCCCC[C@@H](C)O3)cc1	none
O=C(C[C@@H]1CC[C@H](NS(=O)(=O)c2ccccc2)[C@H](CO)O1)N1CCc2ccccc2C1	none
Cn1ncc([N+](=O)[O-])c1C(=O)Nc1ccn(Cc2ccccc2F)n1	none (no result: E-sel inducer)
CC(C)CNC(=O)C1(C)CCCN1C(=O)c1csnn1 (configuration not stated)	none
O=C(Nc1ccccc1)N[C@H](Cc1ccccc1)Cn1cc(CN2C(=O)COC[C@H]2c2ccccc2)nn1	DENV2 CPE rescue 21 (no result: C2C12 statin, E-sel inducer)
C[C@@H]1CN([C@H](C)CO)C(=O)c2cc(NS(=O)(=O)c3cn(C)cn3)ccc2O[C@H]1CN(C)Cc1ccncc1	E-sel inducer 92
Nc1c(Br)cc(Br)c2c1C(=O)c1c(cccc1S(=O)(=O)O)C2=O	E-sel inducer 123.9
C[C@H]1CN([C@@H](C)CO)C(=O)c2cc(NC(=O)NC3CCCCC3)ccc2O[C@H]1CN(C)S(=O)(=O)c1ccc(Cl)cc1	DENV2 CPE rescue inconclusive
Cc1ccc(/C=N/NC(=O)CNC(=O)COc2ccccc2)cc1	none (no result: C2C12 statin, E-sel inducer)
CCC(=O)Nc1ccc2c(c1)C(=O)N(C)C[C@H](OC)[C@H](C)CN(CC1CC1)[C@@H](C)CO2	none
COc1ccccc1OCC(=O)Nc1ccc(S(=O)(=O)N2CCCC2)cc1	none
Cc1ccc(S(=O)(=O)Nc2ccc3c(c2)CC(=O)N([C@H](C)CO)C[C@H](C)[C@H](CN(C)C(=O)Nc2ccccc2)O3)cc1	none (no result: E-sel inducer)
COc1cccc(S(=O)(=O)N[C@H]2C=C[C@H](CC(=O)NCc3ccncc3)O[C@@H]2CO)c1	none
C/C=C/c1ccc2c(c1)O[C@@H](CN(C)C(=O)NC1CCCC1)[C@H](C)CN([C@H](C)CO)S2(=O)=O	none
